# ChEMBL document CHEMBL4138139, “Discovery of VU6005649, a CNS Penetrant mGlu7/8 Receptor PAM Derived from a Series of Pyrazolo[1,5-a]pyrimidines” (ACS Med Chem Lett, 2017)
# The source made the active and inactive calls. The calls are words filed in the database; no cut-off is given here.
# Assays:
# Rattus norvegicus [1] = species on record: Rattus norvegicus; test: Inhibition of rat kainate glutamate receptor at 10 uM relative to control
# Outline: (§1)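 Single-concentration screen at 10 μM within a commercial lead-profiling panel of 68 GPCRs, ion channels and transporters. Activity read as percent inhibition of specific radioligand binding to each target.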
# [2] = target: Mu-type opioid receptor (Homo sapiens) (UniProt P35372); test: Displacement of [3H] diprenorphine from recombinant human mu opioid receptor expressed in CHOK1 cell membranes at 10 uM after 60 mins by scintillation counting method relative to control
# Sequence of Mu-type opioid receptor (Homo sapiens) (P35372 whole entry): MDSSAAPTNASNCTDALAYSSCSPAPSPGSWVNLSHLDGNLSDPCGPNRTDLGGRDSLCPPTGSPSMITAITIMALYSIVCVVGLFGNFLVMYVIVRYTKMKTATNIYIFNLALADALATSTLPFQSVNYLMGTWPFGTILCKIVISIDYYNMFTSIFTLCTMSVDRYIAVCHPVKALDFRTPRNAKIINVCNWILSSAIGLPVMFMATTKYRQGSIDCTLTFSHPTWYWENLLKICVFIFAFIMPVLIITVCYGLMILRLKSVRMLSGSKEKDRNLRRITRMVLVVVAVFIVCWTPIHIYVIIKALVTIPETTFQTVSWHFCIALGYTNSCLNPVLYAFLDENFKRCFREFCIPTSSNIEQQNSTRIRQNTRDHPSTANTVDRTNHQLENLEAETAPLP
# Outline: (§2)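 Single-concentration screen at 10 μM in an outsourced profiling panel of 68 GPCRs, ion channels and transporters. Activity read out as percent inhibition of specific radioligand binding.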
# Rattus norvegicus [3] = species on record: Rattus norvegicus; test: Displacement of [3H]-flunitrazepam from Wistar rat brain central GABA-A receptor at 10 uM measured after 60 mins by scintillation counting method relative to control; outline: as §1
# [4] = target: Muscarinic acetylcholine receptor M1 (Homo sapiens) (UniProt P11229); test: Displacement of [3H] N-methylscopolamine from recombinant human M1 receptor expressed in CHOK1 cell membranes at 10 uM after 120 mins by scintillation counting method relative to control; outline: as §2
# Sequence of Muscarinic acetylcholine receptor M1 (Homo sapiens) (P11229 whole entry): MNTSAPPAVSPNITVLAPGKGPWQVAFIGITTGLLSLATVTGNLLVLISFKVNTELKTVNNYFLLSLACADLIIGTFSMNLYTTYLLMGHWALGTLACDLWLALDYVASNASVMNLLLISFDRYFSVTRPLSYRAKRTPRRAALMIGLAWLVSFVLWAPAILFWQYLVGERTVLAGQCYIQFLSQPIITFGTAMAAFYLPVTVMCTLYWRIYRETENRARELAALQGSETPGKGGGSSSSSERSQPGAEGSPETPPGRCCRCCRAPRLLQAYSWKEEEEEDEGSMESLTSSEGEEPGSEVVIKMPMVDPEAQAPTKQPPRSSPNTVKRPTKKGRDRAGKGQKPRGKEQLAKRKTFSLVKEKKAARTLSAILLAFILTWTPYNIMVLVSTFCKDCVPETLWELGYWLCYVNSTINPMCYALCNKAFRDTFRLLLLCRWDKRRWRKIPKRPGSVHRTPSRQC
# Cytochrome P450 3A4 = Cytochrome P450 3A4 (Homo sapiens, UniProt P08684); test: Inhibition of CYP3A4 in human liver microsomes using midazolam as substrate preincubated for 15 mins followed by NADPH addition measured after 8 mins by LC-MS/MS analysis; format: ADME
# Sequence of Cytochrome P450 3A4 (P08684 whole entry): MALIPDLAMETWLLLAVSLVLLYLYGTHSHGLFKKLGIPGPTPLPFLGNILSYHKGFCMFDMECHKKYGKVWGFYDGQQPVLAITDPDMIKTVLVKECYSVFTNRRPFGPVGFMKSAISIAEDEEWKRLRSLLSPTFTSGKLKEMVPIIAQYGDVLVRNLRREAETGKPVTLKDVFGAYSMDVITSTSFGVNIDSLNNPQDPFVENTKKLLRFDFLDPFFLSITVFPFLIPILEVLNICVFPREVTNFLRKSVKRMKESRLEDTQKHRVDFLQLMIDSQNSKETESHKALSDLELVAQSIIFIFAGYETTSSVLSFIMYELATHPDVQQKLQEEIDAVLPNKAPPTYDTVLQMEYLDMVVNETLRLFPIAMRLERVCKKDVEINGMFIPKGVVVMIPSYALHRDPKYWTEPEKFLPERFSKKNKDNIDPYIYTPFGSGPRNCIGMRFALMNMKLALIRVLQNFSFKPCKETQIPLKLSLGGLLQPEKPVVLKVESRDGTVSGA
# [5] = target: Glutamate NMDA receptor (Rattus norvegicus) (UniProt P35439+Q00959+Q00960+Q00961+Q62645+Q8VHN2+Q9R1M7); test: Displacement of [3H] TCP from glutamate NMDA receptor phencyclidine binding site in Wistar rat cerebral cortical membrane at 10 uM after 45 mins by scintillation counting method relative to control; outline: as §2
# Rattus norvegicus [6] = test: Antipsychotic activity in rat assessed as inhibition of amphetamine-induced hyperlocomotion at 30 mg/kg, ip; format: functional, organism-based
# Outline: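 Rats given 30 mg/kg IP in 10% Tween 80/H2O, challenged with amphetamine 0.75 mg/kg s.c.; locomotor activity measured.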
# [7] = target: Beta-1 adrenergic receptor (Homo sapiens) (UniProt P08588); test: Displacement of [125I] cyanopindolol from full length human recombinant beta1 receptor expressed in CHOK1 cell membranes at 10 uM after 120 mins by scintillation counting method relative to control; outline: as §2
# Sequence of Beta-1 adrenergic receptor (Homo sapiens) (P08588 whole entry, looked up): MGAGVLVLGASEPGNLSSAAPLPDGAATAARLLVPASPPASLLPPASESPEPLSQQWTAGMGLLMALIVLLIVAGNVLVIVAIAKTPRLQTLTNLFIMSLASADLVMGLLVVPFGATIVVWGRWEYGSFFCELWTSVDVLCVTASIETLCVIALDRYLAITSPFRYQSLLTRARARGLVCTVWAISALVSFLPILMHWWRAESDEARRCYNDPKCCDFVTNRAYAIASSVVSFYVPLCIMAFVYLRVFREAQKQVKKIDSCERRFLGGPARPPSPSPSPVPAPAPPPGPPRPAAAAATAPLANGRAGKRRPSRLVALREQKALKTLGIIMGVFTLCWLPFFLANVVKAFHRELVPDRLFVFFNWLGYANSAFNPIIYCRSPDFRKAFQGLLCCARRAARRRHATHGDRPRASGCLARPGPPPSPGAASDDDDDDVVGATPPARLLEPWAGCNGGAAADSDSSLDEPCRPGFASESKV
# [8] = target: Metabotropic glutamate receptor 2 (Rattus norvegicus, UniProt P31421); test: Positive allosteric modulation of rat mGlu2 receptor expressed in HEK cells assessed as increase in glutamate-induced calcium flux incubated for 142 secs followed by glutamate addition measured after 120 secs by Fluo4-AM dye based fluorescence assay; format: functional, cell-based
# Sequence of Metabotropic glutamate receptor 2 (P31421 whole entry): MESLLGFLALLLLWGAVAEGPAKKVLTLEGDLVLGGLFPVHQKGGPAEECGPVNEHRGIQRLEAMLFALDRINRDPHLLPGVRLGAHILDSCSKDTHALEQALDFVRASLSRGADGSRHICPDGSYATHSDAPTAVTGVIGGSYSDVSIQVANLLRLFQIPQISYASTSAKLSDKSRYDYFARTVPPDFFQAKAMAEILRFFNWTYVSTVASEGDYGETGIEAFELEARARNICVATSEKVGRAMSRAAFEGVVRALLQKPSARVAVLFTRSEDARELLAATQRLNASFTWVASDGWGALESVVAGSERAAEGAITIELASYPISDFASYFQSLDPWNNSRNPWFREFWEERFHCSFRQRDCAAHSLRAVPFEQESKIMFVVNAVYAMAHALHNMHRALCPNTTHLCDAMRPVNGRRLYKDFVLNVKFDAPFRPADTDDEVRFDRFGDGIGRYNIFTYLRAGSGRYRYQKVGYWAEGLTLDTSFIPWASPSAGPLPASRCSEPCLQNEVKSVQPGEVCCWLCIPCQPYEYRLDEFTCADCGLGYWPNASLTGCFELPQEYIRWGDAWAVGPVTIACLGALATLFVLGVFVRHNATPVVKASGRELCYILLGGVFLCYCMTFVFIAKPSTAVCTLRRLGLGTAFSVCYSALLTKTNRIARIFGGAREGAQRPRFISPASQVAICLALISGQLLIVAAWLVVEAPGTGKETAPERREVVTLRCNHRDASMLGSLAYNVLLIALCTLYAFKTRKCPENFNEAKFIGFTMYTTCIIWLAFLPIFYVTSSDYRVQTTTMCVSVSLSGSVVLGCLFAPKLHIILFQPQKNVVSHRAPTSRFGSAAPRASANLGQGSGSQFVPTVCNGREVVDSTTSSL
# [9] = target: Neuropeptide Y receptor type 1 (Homo sapiens) (UniProt P25929); test: Displacement of [125I] Peptide YY from Y1 receptor in human SK-N-MC cell membrane at 10 uM after 60 mins by scintillation counting method relative to control; format: cell membranes; outline: as §2
# Sequence of Neuropeptide Y receptor type 1 (Homo sapiens) (P25929 whole entry): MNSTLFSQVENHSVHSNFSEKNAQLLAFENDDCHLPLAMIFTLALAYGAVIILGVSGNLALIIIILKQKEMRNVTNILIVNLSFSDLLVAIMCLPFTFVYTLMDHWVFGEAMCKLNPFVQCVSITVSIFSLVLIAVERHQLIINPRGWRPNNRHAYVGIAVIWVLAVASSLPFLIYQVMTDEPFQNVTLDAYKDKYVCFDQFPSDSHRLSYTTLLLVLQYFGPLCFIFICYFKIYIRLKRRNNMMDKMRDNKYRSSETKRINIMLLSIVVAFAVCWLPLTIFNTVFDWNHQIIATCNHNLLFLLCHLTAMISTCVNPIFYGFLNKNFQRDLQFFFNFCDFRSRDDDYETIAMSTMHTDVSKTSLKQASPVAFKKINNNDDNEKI
# [10] = target: Melatonin receptor type 1A (Homo sapiens) (UniProt P48039); test: Inhibition of human MT1 receptor at 10 uM relative to control; outline: as §1
# Sequence of Melatonin receptor type 1A (Homo sapiens) (P48039 whole entry): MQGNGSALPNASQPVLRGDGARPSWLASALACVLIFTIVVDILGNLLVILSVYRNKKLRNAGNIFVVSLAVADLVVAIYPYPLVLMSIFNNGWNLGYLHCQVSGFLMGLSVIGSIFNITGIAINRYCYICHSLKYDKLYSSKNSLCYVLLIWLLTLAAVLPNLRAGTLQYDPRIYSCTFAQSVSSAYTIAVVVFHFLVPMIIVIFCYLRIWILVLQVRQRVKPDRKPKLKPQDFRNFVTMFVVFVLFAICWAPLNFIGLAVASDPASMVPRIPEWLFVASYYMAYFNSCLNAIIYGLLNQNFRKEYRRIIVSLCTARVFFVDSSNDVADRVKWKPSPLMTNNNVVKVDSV
# [11] = Brain to plasma partition coefficient, Kp of the compound in C57BL/6 mouse at 10 mg/kg, ip measured after 60 mins by LC-MS/MS analysis; format: ADME, organism-based; details: brain and plasma
# Outline: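 Mice given 10 mg/kg IP; time course out to 6 h with nonserial sampling of plasma and brain at each time point; Kp from brain/plasma levels.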
structure (smiles),measurement,setting,value
COc1ccc(-c2c(C)nn3c(C(F)(F)F)cc(C)nc23)c(F)c1F,inhibition,Rattus norvegicus [1],< 50%
same,inhibition,[2],< 50%
same,inhibition,Rattus norvegicus [3],< 50%
same,inhibition,[4],< 50%
same,IC50,Cytochrome P450 3A4,> 30 µM
same,inhibition,[5],< 50%
same,inhibition,Rattus norvegicus [6],inactive
same,inhibition,[7],< 50%
same,EC50,[8],> 10 µM
same,inhibition,[9],< 50%
same,inhibition,[10],< 50%
same,Kp at 1 h,[11],2.1
